Assay results: ChEMBL document CHEMBL1649340, “Sesquiterpene coumarins from Ferula gumosa” (J Nat Prod, 2010)
pIC50: −log10 of the molar value. Active and inactive are the calls of the source. The calls are words filed in the database; no cut-off is given here.

Key:
Format in all cases: functional, cell-based
M14 = experiment: Cytotoxicity against human M14 cells after 48 hrs by MTT assay
Outline: (§1)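 Adherent lines from ATCC, grown in DMEM with 2 mM L-glutamine, 10% heat-inactivated FBS and 1% pen/strep, used for up to 10 passages. 3 × 10^3 cells were seeded per well and left overnight at 37 °C in 5% CO2. Serial dilutions (1-50 µM) were added for 48 h. MTT (5 mg/mL stock) was added for 3 h, then solubilised in 50% DMF/20% SDS at pH 4.5. OD was read at 620 nm, with viability given as % of 0.1% DMSO controls.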

MCF7 = experiment: Cytotoxicity against human MCF7 cells after 48 hrs by MTT assay; outline: as §1
T98G = experiment: Cytotoxicity against human T98G cells after 48 hrs by MTT assay; outline: as §1
A549 = experiment: Cytotoxicity against human A549 cells after 48 hrs by MTT assay; outline: as §1
SAOS-2 = experiment: Cytotoxicity against human Saos2 cells after 48 hrs by MTT assay; outline: as §1
FRO = experiment: (§2) Cytotoxicity against human FRO cells after 48 hrs by MTT assay; outline: as §1
U-937 = experiment: Cytotoxicity against human U937 cells after 48 hrs by MTT assay
Outline: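 U937 cells were grown in RPMI with 2 mM L-glutamine, 10% FBS and 1% pen/strep, for no more than 10 passages. 3 × 10^3 cells per well were plated and incubated overnight at 37 °C in 5% CO2, then exposed to serial dilutions (1-50 µM) for 48 h. MTT (5 mg/mL stock) was added for 3 h, followed by lysis in 50% DMF/20% SDS at pH 4.5. OD was read at 620 nm, and viability was expressed against 0.1% DMSO controls.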

[1] = as §2; outline: as §1

SMILES	Activity (M14)	Activity (MCF7)	Activity (T98G)	Activity (A549)	Activity (SAOS-2)	Activity (FRO)	Activity (U-937)	pIC50 (M14; M14, 48 h)	pIC50 (MCF7; MCF7, 48 h)	pIC50 (T98G)	pIC50 (A549; A549, 48 h)	pIC50 (SAOS-2; SAOS-2, 48 h)	pIC50 [1]	pIC50 (U-937; U-937, 48 h)
C=C1C[C@@H](O[C@@H]2O[C@H](CO[C@@H]3OC[C@](O)(CO)[C@H]3O)[C@@H](O)[C@H](O)[C@H]2O)[C@@H]2C(C)(C)[C@H](O)CC[C@@]2(C)[C@@H]1COc1ccc2ccc(=O)oc2c1	inactive	inactive	inactive	inactive	inactive	inactive	inactive	–	–	–	–	–	–	–
CC1(C)[C@H](O)CC[C@]2(C)[C@@H]1C=C[C@](C)(O)[C@H]2COc1ccc2ccc(=O)oc2c1	inactive	inactive	inactive	inactive	inactive	inactive	inactive	–	–	–	–	–	–	–
C=C1C[C@@H](O[C@@H]2O[C@H](CO)[C@@H](O)[C@H](O)[C@H]2O)[C@@H]2C(C)(C)[C@@H](O)CC[C@@]2(C)[C@@H]1COc1ccc2ccc(=O)oc2c1	inactive	inactive	inactive	inactive	inactive	inactive	inactive	–	–	–	–	–	–	–
CC1=CC[C@@H]2C(C)(C)[C@H](O)CC[C@@]2(C)[C@@H]1COc1ccc2ccc(=O)oc2c1 [FESELOL]	–	–	–	–	–	–	–	< 5.00	< 5.00	< 5.00	< 5.00	< 5.00	< 5.00	5.10
C=C1C[C@@H](O[C@@H]2O[C@H](CO)[C@@H](O)[C@H](O)[C@H]2O)[C@@H]2C(C)(C)[C@H](O)CC[C@@]2(C)[C@@H]1COc1ccc2ccc(=O)oc2c1	inactive	inactive	inactive	inactive	inactive	inactive	inactive	–	–	–	–	–	–	–
